# Hits are enriched below; roughly 4.2% of the tested compounds scored in any of these assays.
# TMEM16A act: activates or potentiates the mouse TMEM16A chloride channel; Q8BHY3; HEK293 TMEM16A/YFP-H148Q/I152L, iodide quench fluorescence; hits give low values; B-score at 10 µM; 340,000 tested, 0.3% active; AID 623877;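 active = fluorescence-ratio B-score plate-corrected deviation score at least 3 library SD below zero, with starting fluorescence score within 5 deviations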;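 also: channel opened by trigger with iodide after compound preincubation; score built on the fluorescence ratio of max minus min over baseline; more negative score means more quench and so TMEM16A activation or potentiation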
# UPR XBP1 act: adaptive UPR (XBP1) activation. AID 463104. 330,000 tested, 0.33% active. activation, % at 20 µM. CHO-XBP1 luciferase reporter, IRE1-XBP1 UPR activation, luminescence; percent of tunicamycin response, DMSO as zero;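 active = versus positive control, 20 µM dose yields 30% or more activation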;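 also: 100% = tunicamycin at 10 µg/mL and 0% = DMSO only wells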
#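 Material: IRE1-XBP1 luciferase reporter CHO line / Quantity: one thousand reporter cells per well / Buffer or medium: F12 with 10% serum / Compound: 20 µM single concentration, DMSO 1% / Times: 6 h treatment, 37 °C / Detection: Steady-Glo luciferase glow luminescence, 10 min after reagent addition / Benchmarks: tunicamycin high, DMSO low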
# Hep lipid drop: modulators of hepatic lipid droplet formation. AML12 mouse hepatocytes, oleate lipid droplets, BODIPY imaging. inhibition, % at 6.5 µM. 240,000 tested, 0.4% active. AID 1656;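 active = lipid droplet intensity inhibited by at least 50%, with more than 500 cells counted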
#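 System: AML12 hepatocytes (mouse). Probe or stimulus: oleic acid at 100 µM to induce lipid droplet formation. Times: overnight treatment with compound plus oleate. Detection: Image-based BODIPY and DAPI two-channel analysis. Evaluation: percent inhibition of filter-corrected integrated lipid droplet intensity per well.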
# CHOP UPR activ: activators of apoptotic arm of unfolded protein response (CHOP); CHO-CHOP luciferase reporter, UPR activation, luminescence; percent of tunicamycin response over DMSO baseline; activation, % at 10 µM; 330,000 tested, 0.34% active; AID 449763;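 active = at 10 µM dose, activation of 40% or more, normalized to positive control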;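 also: 100% = tunicamycin at 10 µg/mL and 0% = DMSO alone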
#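 Test system: CHO CHOP reporter cells. Input: 500 CHO-CHOP cells per well. Medium: F12 with 10% FBS. Technique: luciferase luminescence. Measure: percent activation relative to tunicamycin control. Dosing: 10 µM compound, 0.5% DMSO. Timing: 16-18 h cell attachment, then 6 h compound exposure, 37 °C.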
# CHOP inhibitor: inhibitors of CHOP induction in ER stress response | CHO-K1 CHOP-promoter luciferase, tunicamycin-induced, 15-18 h | inhibition, % at 10 µM | 220,000 tested, 3.8% active;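 active = compounds that reduced the stress-induced luciferase reporter signal by more than about 70% of percent inhibition, limit read from the data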;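 also: 0% = tunicamycin plus vehicle and 100% = wells without tunicamycin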
# ANO1 block: inhibitors of mouse TMEM16A calcium-activated chloride channel | AID 588511 | normalized B-score (activity score, 25-100; higher = stronger inhibition) at 10 µM | 310,000 tested, 1.2% active | Q8BHY3 | HEK293 TMEM16A/YFP iodide influx fluorescence, ionomycin;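 active = ratio plate-corrected score three or more library SD toward inhibition, starting fluorescence score within five deviations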;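 also: score derived from kinetic fluorescence span divided by baseline fluorescence per well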
# * hit, by the source's call; i = inactive; . = not tested or not shown.
SMILES,TMEM16A act,UPR XBP1 act,Hep lipid drop,CHOP UPR activ,CHOP inhibitor,ANO1 block
Cc1cccc(S(=O)(=O)Nc2cccc3c2C(=O)c2ccccc2-3)c1,i,0.3,3.9,-0.1,40.6,i
NS(=O)(=O)c1ccc(NC(CNS(=O)(=O)c2ccccc2)c2ccccc2)cc1 (centres undefined),i,-3.8,-6.8,0.7,28.1,i
CCN=C1NN=C(c2cc(C)n(CCc3ccccc3)c2C)CS1,i,.,-30.7,.,15.5,.
COc1cc(C(=O)O/N=C2\C=CC(=O)C=C2C)cc(OC)c1OC,i,-3.9,22.6,11.7,94.1*,i
CC1CCN(CCC(=O)Nc2ccc(F)c(F)c2)CC1,i,-0.7,-6.4,0.9,.,i
CC1CC(C)(C)N(C(=O)CN2C(=O)c3ccccc3C2=O)c2ccccc21 (centres undefined),-6.21*,-4.8,-12.9,-1.4,49.8,i
Cn1c(=O)[nH]c(=O)c2c1nc(N1CCCCCC1)n2CCSc1nc2ccccc2o1,i,5.0,20.0,-0.4,-2.7,i
CC(C)N1C(=O)S/C(=C/c2ccc(Sc3nc4ccccc4[nH]3)o2)C1=O,i,-0.6,-31.7,7.1,70.1*,100*
COc1cc(/C=N/NC(=O)Cc2csc(C)n2)ccc1OCC(C)C,i,2.5,-1.0,1.0,-1.4,i
CC(=O)c1ccc(NC(=O)N[C@@H](CC(C)C)C(=O)O)cc1,i,-3.7,.,0.5,72.3*,i
CC(C)Cc1cc(C(=O)N2CCN(C(c3ccccc3)c3ccccc3)CC2)no1,i,-1.2,.,-1.1,23.0,i
NNC(=O)c1sccc1OCc1ccc(Cl)cc1Cl,i,-2.5,.,-1.3,10.2,25*
O=C1CSC(=Nc2ccccc2)N1Cc1ccccc1,i,0.3,-11.9,-2.6,4.6,i
CCOC(=O)C1=C(NC(=S)NC(=O)c2ccccc2)c2ccccc2CC1C(C)C (centres undefined),i,-2.0,-4.8,0.1,89.1*,i
CC1(C)C(=O)OC(c2ccccc2)C(C)(C)C1=O (centres undefined),i,-4.2,-7.9,-2.2,10.0,i
COc1cc2c(cc1NC(=O)c1cc(-c3ccncc3)nc3ccccc13)oc1ccccc12,i,0.4,-9.9,-1.2,84.7*,i
Cc1cnc(NC(=O)CCCSc2nc3ccccc3s2)s1,i,1.1,.,0.8,76.5*,i
COc1cccc(OC)c1C(=O)Nc1cccc(NC(=O)c2cccs2)c1,i,-2.5,-4.9,1.0,.,i
CCCCCn1c(=O)[nH]c2cc(C(=O)Nc3ccc(OC)cc3)ccc2c1=O,i,-2.5,-5.8,0.1,.,i
COCCn1c(SCC(=O)Nc2ccc(F)cc2)nc2c(oc3ccccc32)c1=O,i,1.4,-11.5,-1.3,84.3*,i
O=S(=O)(c1cccc2cnccc12)N1CCNCC1,-11.7*,-11.3,.,-2.0,.,i
CCCCCC(O)(CCCCC)C(=O)NNc1ccccc1,i,-6.0,.,-0.8,91.2*,i
CCc1nc(-c2ccc(-c3ccc(OC)cc3)nc2OC)no1,i,4.6,-3.7,2.6,77.2*,i
Cc1ccc([C@H]2C(C#N)=C(N)Oc3cc(C)oc(=O)c32)o1,-4.62*,-5.8,-21.1,0.8,-22.5,i
Cc1ccc(-c2noc(CCCC(=O)Nc3cccnc3)n2)cc1,i,-1.1,.,-5.0,78.3*,25*
SMILES,TMEM16A act,UPR XBP1 act,Hep lipid drop,CHOP UPR activ,CHOP inhibitor,ANO1 block
Cc1cccc(C)c1NC(=O)CN1CCNCC1,i,0.3,2.7,-2.1,87.0*,i
COc1ccc(S(=O)(=O)N2CCC(c3cc(-c4cccc5ccccc45)n[nH]3)CC2)cc1,i,2.5,.,2.4,83.9*,i
O=C(Nc1nc2c(s1)CCc1ccccc1-2)c1cccs1,i,5.9,.,3.3,49.1,i
O=C1C=C(NCc2ccccc2)CCC1,i,-1.4,0.0,-0.5,-0.8,i
Cc1ccc(S(=O)(=O)c2nc(Nc3ccccc3)sc2Cl)cc1,i,.,-44.5,.,73.1*,.
CCOC(=O)c1cc(-c2ccccc2)n(CC(=O)Nc2ccc(OCC)cc2)c1C,i,-0.7,-1.4,-1.4,80.2*,i
COc1ccc(NS(=O)(=O)c2ccc(C(=O)N3CCN(Cc4ccccc4)CC3)cc2)cc1,i,-2.1,5.2,1.9,23.8,25*
CC(Sc1nc(C(F)(F)F)nc2ccccc12)C(=O)NC1CCCC1 (centres undefined),i,1.3,.,0.5,.,.
NS(=O)(=O)c1cc(C(=O)OCC(=O)N2CCc3ccccc3C2)ccc1Cl,i,3.3,.,0.5,.,.
CCc1cccc(Nc2cnn(C34C[C@@H]5C[C@@H](CC(CC(=O)O)(C5)C3)C4)c(=O)c2Cl)c1,i,-1.7,25.2,-1.2,11.9,i
CC(C)Cn1c(CN2CCCCC2C)nc2c1c(=O)n(C)c(=O)n2C (centres undefined),-8.15*,-2.4,-4.6,0.4,7.8,i
Cc1ccc(-n2c(C)cc(/C=C3\SC(=O)NC3=O)c2C)cc1,i,2.5,-0.2,6.8,.,i
CCOC(=O)N1CCN(c2ccnc3cc(Cl)ccc23)CC1,i,9.1,-33.2,-0.5,.,i
O=c1c(C=Nc2ccc(Cl)cc2)c[nH]n1-c1cccc(Cl)n1,i,-1.3,.,1.6,83.4*,i
Cc1cccc(NC(=S)N=Nc2c(O)[nH]c3ccccc23)c1,i,0.5,-14.0,15.8,87.0*,i
CN(C)c1nc(N)nc(CSc2nc3c(c(=O)n(C)c(=O)n3C)n2Cc2ccccc2F)n1,i,-1.5,2.0,-0.8,71.5*,i
O=C(CSc1nnc(Cc2cccs2)n1Cc1ccco1)Nc1cccc(Cl)c1,i,-1.5,-24.7,-0.2,-11.8,i
C#CCOCCOCCOCCNc1nc(N2CCN(C(=O)CCCCCCCCCCNC(=O)[C@H](CCCCN)n3cc(CCO)nn3)CC2)nc(N2CCN(C(=O)CCCCCCCCCCNC(=O)[C@@H]([C@H](C)O)n3cc(C)nn3)CC2)n1,i,1.3,.,0.8,.,i
Cc1c2cnn(CC(=O)NCc3ccccn3)c(=O)c2c(C)n1Cc1ccccc1,i,-3.2,10.4,1.1,.,i

# Compound activity: PubChem, several laboratories
